High-throughput results: PubChem, several laboratories
HUVEC inhibit – blocks proliferation of human endothelial cells | AID 648 | viability, % at 10 µM (by protocol) | 86,000 tested, 1.1% active | HUVEC proliferation, CellTiter-Glo luminescence, 72 h; hits give low values;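 active = viability at or below 30%; inactive = viability above 30%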
HCT116 bCat-KO – beta-catenin-lacking colon tumor cell growth suppression | viability, % at 10 µM | AID 818 | 140,000 tested, 1.5% active | HCT116 beta-catenin knockout viability, CellTiter-Glo, 60 h; hits give low values;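 active = viability at or under a set limit, the compound median less 4 SD, cut at about 6% in these data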
Phagocytosis inh – inhibitors of macrophage phagocytosis. 110,000 tested, 0.07% active. inhibition, % at 5 µM. J774A.1 macrophage IgG-bead phagocytosis, imaging;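 active = inhibition above the mean of the plate negative controls plus 5 SD, cut at about 13% in these data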;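 also: phagocytic index as fraction of beads internalized from green versus red external bead signal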
PTEN del growth – PTEN-deleted cell growth suppression | viability, % at 10 µM | HCT116 PTEN-null viability, CellTiter-Glo, 60 h; hits give low values | 140,000 tested, 1.2% active;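 active = viability at or below a set limit, 4 SD under the median of all tested compounds, cut at about 3.7% in these data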;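 also: PTEN knockout HCT116 line with beta catenin targeted HCT116 as companion control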
Fibroblast inh – blocks proliferation of human lung fibroblasts | AID 719 | viability, % at 10 µM | LL 47 human lung fibroblast viability, ATP luminescence; hits give low values | 85,000 tested, 1.1% active;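 active = viability at or below 50% in the single dose screen; inactive = viability above 50%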;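 also: compound exposure lasted 72 h before the ATP readout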
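material = human LL 47 lung fibroblast cells | dosing = compounds added from tenfold dosing solution, 0.1% DMSO final | timing = overnight cell rest, 72 h compound treatment at 37 °C | measured by = CellTiter-Glo luminescence measuring cellular ATP | evaluation = % viability versus median cells-only luminescence | control set = cell-only wells, no compound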
H69AR growth 86K – blocks growth of human H69AR lung tumor cells. H69AR lung tumor viability, ATP luminescence, 72 h; hits give low values. viability, % at 10 µM. 85,000 tested, 6% active. AID 598;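 active = viability at or below 40%; inactive = viability above 40%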;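 also: multidrug resistant small cell line overexpressing MRP-1 efflux transporter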
A number is an active result; n = inactive; x = no result given. The full list was thinned out, with hits kept by preference.

SMILES | HUVEC inhibit | HCT116 bCat-KO | Phagocytosis inh | PTEN del growth | Fibroblast inh | H69AR growth 86K
Cc1nc2sccn2c1-c1csc(NCc2ccccc2)n1 | n | n | x | n | n | n
Cc1c(NC(=O)C2CCCNC2=O)c(=O)n(-c2ccccc2)n1C (centres undefined) | n | n | n | n | x | 38.5
O=C(/C=C/c1cccnc1)c1ccc(NC(=O)c2cccc(Br)c2)cc1 | x | 5.7 | n | 3.6 | x | x
CCOC(=O)c1c(C)[nH]c(C(=O)COC(=O)CNC(=O)c2ccc(Cl)cc2Cl)c1C | x | n | n | n | x | x
COC(=O)c1ccc(S(=O)(=O)N(Cc2cc3cc4c(cc3[nH]c2=O)OCO4)C2CCCCC2)cc1 | n | x | n | x | n | 39
CCC(c1nnnn1CCc1ccccc1)N(Cc1ccco1)Cc1cc2cccc(C)c2[nH]c1=O (centres undefined) | n | n | n | n | n | n
CCC(Sc1nc2cc(OC)c(OC)cc2c(=O)n1Cc1ccco1)C(=O)NCCOC (centres undefined) | n | n | n | n | n | n
CCCCCCn1c(SCC(=O)Nc2cc(C)on2)nc2ccccc2c1=O | n | n | n | n | n | 7.0
COC(=O)c1[nH]c2ccc(Br)cc2c1NC(=O)C(C)N1CCN(C2CCCCC2)CC1 (centres undefined) | 28.8 | n | n | 3.2 | 24.6 | 14.6
COc1cc(C(=O)Nc2ccc(N(C)C)cc2)cc(OC)c1OC | n | n | n | n | n | 33.4
CCC(C)(C)n1nnnc1CN(Cc1ccco1)Cc1cc2cc3c(cc2[nH]c1=O)OCO3 | n | n | n | n | n | n
CCCN1C(=O)/C(=C/c2ccc(C)o2)SC1=Nc1ccc(OC)cc1 | x | n | x | n | x | x
CCCCNc1cc(C)nc(NCc2ccccc2)n1 | 4.4 | 1.3 | n | 1.5 | n | 9.9
COCCN1CCn2c(nc3cc(NC(=O)NC4CCCCC4)ccc32)C1 | n | n | n | n | n | n
COc1ccccc1NS(=O)(=O)/C=C/c1ccccc1 | x | n | n | n | x | x
O=C(COc1ccccc1)N/N=C/c1ccc([N+](=O)[O-])o1 | x | 1.3 | x | 1.0 | x | x
CCSc1ncnc2sc3c(c12)CCC3 | n | n | n | n | n | n
CCOc1cc2[nH]c(=O)n(Cc3cccc(OC)c3)c(=O)c2cc1OCC | n | n | n | n | n | 21
O=C(/C=C/c1ccc(OCc2ccccc2)c(OCc2ccccc2)c1)c1cccnc1 | x | 1.5 | n | 1.6 | x | x
O=c1[nH]c2cc3c(cc2cc1C(c1nnnn1Cc1ccccc1)N1CCCc2ccccc21)OCO3 (centres undefined) | n | n | x | n | n | 21.2
COc1ccc2oc(C(=O)c3ccccc3)c(NC(=O)CN3CCN(C)CC3)c2c1 | n | 1.4 | n | 1.6 | n | 0.7
COc1cccc(NC(=O)CSc2nnc(Cc3cccn3C)n2-c2ccc(F)cc2)c1 | n | n | n | n | n | n
CCCCn1c(NC(=S)Nc2ccccc2)nc2ccccc21 | x | n | n | n | x | x
COc1cc(C(=O)N2c3ccccc3CC2C)cc(OC)c1OC (centres undefined) | n | n | n | n | n | 38.2
COc1cccc(Cn2c(-c3nonc3N)nc3ccccc32)c1 | n | n | n | n | n | 24
SMILES | HUVEC inhibit | HCT116 bCat-KO | Phagocytosis inh | PTEN del growth | Fibroblast inh | H69AR growth 86K
CCOc1cc(NS(=O)(=O)c2ccc(NC(C)=O)cc2)c(OCC)cc1NC(=O)c1cccs1 | x | n | n | n | x | x
CSc1ccc(NC(=O)N2CC=C(n3c(=O)[nH]c4ccccc43)CC2)cc1 | x | n | n | n | x | x
O=S(=O)(/N=C(/c1ccc(Cl)cc1)N1CCOCC1)c1ccc(Cl)cc1 | x | n | x | n | x | x
COc1ccc(-c2csc3nc(-c4ccc(C)cc4)oc(=O)c23)cc1OC | x | 1.7 | n | 1.8 | x | x
CCCCc1cc(=O)oc2cc(C)cc(O)c12 | n | 5.1 | x | n | n | 10.1
Cc1ccc(OC(F)F)c(NC(=O)Nc2cccc(C(F)(F)F)c2)c1 | n | n | n | n | 35.4 | 2.4
Cc1c(Cl)cccc1-c1ccc(/C=N/n2cnnc2)o1 | 27 | n | n | n | n | n
COc1ccc(/C=C/C(=O)NCCn2c(C)cc3ccccc32)cc1OC | x | n | x | n | x | x
Cn1cc(C(=O)N/N=C/C(Br)=C\c2ccccc2)ccc1=O | x | n | x | n | x | x
CCOc1cccc(NC(=O)C2CC(=O)NC(=Nc3ccccc3)S2)c1 (centres undefined) | n | n | n | n | n | n
CSc1nc2c(cnn2-c2ccc(C)c(C)c2)c(=O)[nH]1 | n | n | n | n | n | 20.0
Cc1ccc(-c2[nH]ncc2/C=N/n2c(COc3ccccc3)nc3ccccc3c2=O)cc1 | x | 1.6 | n | 1.9 | x | x
CCCCCCn1c(SCC(=O)c2c(N)n(C)c(=O)n(C)c2=O)nc2ccccc21 | n | n | n | n | 40 | 24
